# Test results taken from ChEMBL document CHEMBL4834390, “Nanomolar-Potency 1,2,4-Triazoloquinoxaline Inhibitors of the Kidney Urea Transporter UT-A1” (J Med Chem, 2018).
# The source made the active and inactive calls. No cut-off for these calls is given here.
# Legend:
# Urea transporter 2 = target: T1, Urea transporter 2 (Rattus norvegicus, UniProt Q62668); assay: Inhibition of rat UT-A1 expressed in MDCK cells incubated for 15 mins by fluorescence plate reader assay; format: cell-based
# T1 sequence (Q62668 whole entry): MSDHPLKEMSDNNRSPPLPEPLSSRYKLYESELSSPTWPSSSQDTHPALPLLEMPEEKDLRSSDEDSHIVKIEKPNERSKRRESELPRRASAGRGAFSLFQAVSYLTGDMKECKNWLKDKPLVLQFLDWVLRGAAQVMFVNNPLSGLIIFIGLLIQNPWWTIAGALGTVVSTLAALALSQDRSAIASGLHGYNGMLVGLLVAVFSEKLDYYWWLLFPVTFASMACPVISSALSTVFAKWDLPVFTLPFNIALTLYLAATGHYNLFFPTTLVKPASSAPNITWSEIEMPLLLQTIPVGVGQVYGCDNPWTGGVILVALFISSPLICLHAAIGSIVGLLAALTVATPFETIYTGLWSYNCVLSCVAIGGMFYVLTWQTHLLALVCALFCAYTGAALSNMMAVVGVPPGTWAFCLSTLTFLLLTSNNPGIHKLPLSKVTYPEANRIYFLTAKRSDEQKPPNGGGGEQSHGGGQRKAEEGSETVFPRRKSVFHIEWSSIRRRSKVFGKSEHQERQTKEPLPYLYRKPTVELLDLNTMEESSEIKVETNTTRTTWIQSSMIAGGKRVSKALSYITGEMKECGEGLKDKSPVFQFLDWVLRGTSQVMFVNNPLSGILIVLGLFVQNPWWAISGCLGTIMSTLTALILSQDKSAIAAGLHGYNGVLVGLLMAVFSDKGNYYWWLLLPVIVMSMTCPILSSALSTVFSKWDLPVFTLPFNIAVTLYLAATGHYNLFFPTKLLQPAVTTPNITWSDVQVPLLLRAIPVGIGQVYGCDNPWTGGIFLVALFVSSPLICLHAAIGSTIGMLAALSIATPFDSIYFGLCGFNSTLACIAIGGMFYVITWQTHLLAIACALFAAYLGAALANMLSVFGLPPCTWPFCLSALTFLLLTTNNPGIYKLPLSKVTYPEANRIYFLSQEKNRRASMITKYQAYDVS
# Urea transporter 1 = target: T2, Urea transporter 1 (Rattus norvegicus, UniProt P97689); assay: Inhibition of rat UT-B incubated for 15 mins
# T2 sequence (P97689 whole entry): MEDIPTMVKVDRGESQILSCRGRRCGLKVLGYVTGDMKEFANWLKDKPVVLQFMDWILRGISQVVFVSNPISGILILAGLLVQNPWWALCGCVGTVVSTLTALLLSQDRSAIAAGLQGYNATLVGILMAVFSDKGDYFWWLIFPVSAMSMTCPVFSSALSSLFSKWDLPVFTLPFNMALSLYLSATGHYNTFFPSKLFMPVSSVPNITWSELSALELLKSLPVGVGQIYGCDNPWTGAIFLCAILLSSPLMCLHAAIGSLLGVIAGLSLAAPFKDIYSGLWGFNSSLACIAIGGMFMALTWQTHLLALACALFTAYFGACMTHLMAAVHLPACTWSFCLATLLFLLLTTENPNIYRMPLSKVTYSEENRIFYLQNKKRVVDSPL
# Summary of the method: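 Rat whole blood diluted to ~1.5% hematocrit in PBS with 1.25 M acetamide and 5 mM glucose; compound incubated 15 min, then cells mixed into isomolar buffer; lysis read by absorbance at 710 nm. Isomolar buffer as non-lysed and 0.7 mM phloretin as lysed control; % lysis computed from these; mean ± SEM, n = 3.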
# MDCK = assay: Cytotoxicity against dog MDCK cells at 10 uM after 24 hrs by alamar blue assay; format: cell-based, Canis lupus familiaris
# Summary of the method: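 MDCK cells stably co-expressing rat UT-A1, YFP-H148Q/V163S and human AQP1 grown 24 h at 37 °C, then exposed to compound at 10 µM for 24 h; viability read by AlamarBlue; mean ± SEM, n = 3.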
# [1] = Metabolic stability in Sprague-Dawley rat liver microsomes assessed as compound remaining at 5 uM preincubated for 5 mins followed by NADPH addition and measured at 30 mins by LC/MS analysis; format: ADME, Microsome; details: time 35 min, read-out: Stabilty
# Summary of the method: (§1)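 Compound at 5 µM preincubated 5 min at 37 °C with male Sprague-Dawley rat liver microsomes (1 mg protein/mL) in 0.1 M PBS pH 7.4. 1 mM NADPH then added, incubation continued at 37 °C for set times, then chilled and EtOAc-extracted. Parent compound measured by LC/MS as peak area/internal standard ratio; mean ± SEM, n = 3.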
# [2] = Drug concentration in Wistar rat serum at 4 mg/kg, iv after 3 hrs by LC/MS analysis; format: ADME, organism-based
# Summary of the method: (§2)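 Male Wistar rats (250–300 g) dosed 4 mg/kg iv in saline containing 20% dimethylacetamide and 1.28 mg/mL NaOH. Tail-vein blood taken at 15, 30, 60, 120, 180 min without anticoagulant, serum separated; urine collected 3 h in metabolic cages; samples frozen at –20 °C. LC/MS (ESI positive) quantitation against standards spiked into control rat urine or plasma.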
# [3] = Drug concentration in Wistar rat urine at 4 mg/kg, iv after 3 hrs by LC/MS analysis; format: ADME, organism-based; details: read-out: Ct; summary of the method: as §2
# Rattus norvegicus [4] = assay: Diuretic activity in Wistar rat assessed as increase in urine volume at 4 mg/kg, iv after 3 hrs; format: functional, organism-based
# Summary of the method: (§3)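 Male Wistar rats (250–300 g), acclimated in metabolic cages 3 days (6 h/day). Urine voided spontaneously over 3 h before dosing, then 4 mg/kg iv via catheter in saline with 20% dimethylacetamide and 1.28 mg/mL NaOH, or vehicle. Urine collected 3 h after dosing; volume and osmolality compared with pretreatment (paired t-test); mean ± SEM, n = 4.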
# Rattus norvegicus [5] = assay: Diuretic activity in Wistar rat assessed as reduction in urine osmolality at 4 mg/kg, iv after 3 hrs; format: functional, organism-based; summary of the method: as §3
# [6] = Metabolic stability in Sprague-Dawley rat liver microsomes assessed as compound remaining at 5 uM preincubated for 5 mins followed by NADPH addition and measured at 15 mins by LC/MS analysis; format: ADME, Microsome; details: time 20 min, read-out: Stabilty; summary of the method: as §1
# [7] = target: T3, Urea transporter 2 (Rattus norvegicus) (UniProt Q62668); assay: Reversible inhibition of rat UT-A1 expressed in MDCK cells at 0.5 uM incubated for 15 mins followed by compound washing for 15 mins; format: cell-based
# T3 sequence (whole entry): T1 sequence (Q62668 whole entry)
# Summary of the method: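 MDCK cells stably expressing rat UT-A1, AQP1 and YFP sensor incubated with 0.5 µM compound for 15 min, washed with PBS for 15 min, then assayed for UT-A1 urea transport by fluorescence plate reader.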
# [8] = target: T3, Urea transporter 2 (Rattus norvegicus); assay: Noncompetitive inhibition of rat UT-A1 expressed in MDCK cells assessed as inhibition of urea transport; format: cell-based
# [9] = target: T3, Urea transporter 2 (Rattus norvegicus); assay: Inhibition of rat UT-A1 expressed in MDCK cells at 0.5 uM by fluorescence plate reader assay; format: cell-based; details: time 100-500 sec
# Summary of the method: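 MDCK cells stably expressing rat UT-A1, human AQP1 and YFP volume sensor; compound at 0.5 µM added at different times before assay; urea transport followed by YFP fluorescence on a plate reader; DMSO as 0% and phloretin as 100% inhibition.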
SMILES,IC50 (Urea transporter 2) [nM],other results
CCCc1nnc2c(Oc3ccc(NS(=O)(=O)c4cc(C)ccc4C)cc3)nc3ccccc3n12,500,
COc1ccc(Cl)cc1S(=O)(=O)Nc1ccc(Oc2nc3cc(F)c(F)cc3n3cnnc23)cc1,1200,
COc1ccc(Cl)c(S(=O)(=O)Nc2ccc(Nc3nc4ccccc4n4cnnc34)cc2)c1,> 20000,
CCOc1nnc2c(Oc3ccc(NS(=O)(=O)c4cc(Cl)ccc4OC)cc3)nc3ccccc3n12,1200,
O=S(=O)(Nc1ccc(Oc2nc3ccccc3n3cnnc23)cc1)c1ccccc1Cl,5000,
Cc1ccccc1S(=O)(=O)Nc1ccc(Oc2nc3ccccc3n3cnnc23)cc1,8000,
COc1ccc(Cl)cc1S(=O)(=O)Nc1cccc(O)c1,6000,IC50 (Urea transporter 1): 14000 nM
COc1ccc(Cl)cc1S(=O)(=O)Nc1ccc2nc(SC)sc2c1,5000,IC50 (Urea transporter 1): 10000 nM
COc1ccc(Cl)c(S(=O)(=O)Nc2cccc(Oc3nc4ccccc4n4cnnc34)c2)c1,> 20000,
O=S(=O)(Nc1ccc(Oc2nc3ccccc3n3cnnc23)cc1)c1ccccc1OC(F)(F)F,20000,
COc1ccc(C)cc1S(=O)(=O)Nc1ccc(Oc2nc3cc(F)c(F)cc3n3cnnc23)cc1,1500,
CCc1nnc2c(Oc3ccc(NS(=O)(=O)c4cc(Cl)ccc4OC)cc3)nc3cc(C)c(C)cc3n12,1400,
CCc1nnc2c(Oc3ccc(NS(=O)(=O)c4cc(Cl)ccc4OC)cc3)nc3ccccc3n12,500,
COc1ccc(C)cc1S(=O)(=O)Nc1ccc(Oc2nc3ccccc3n3c(C(C)C)nnc23)cc1,500,
CCCc1nnc2c(Oc3ccc(NS(=O)(=O)c4cc(C)ccc4OC)cc3)nc3ccccc3n12,400,
CCCc1nnc2c(Oc3ccc(NS(=O)(=O)c4cc(Cl)ccc4OC)cc3)nc3ccccc3n12,150,"IC50 (Urea transporter 1): 2000 nM; inhibition [7]: Active; inhibition [8]: Active; inhibition [9]: Active; Activity (MDCK): Non-Toxic; remaining at 0.25 h, 5 µM [6]: 40%"
CCCCc1nnc2c(Oc3ccc(NS(=O)(=O)c4cc(C)ccc4C)cc3)nc3ccccc3n12,800,
CC(=O)Nc1ccc(-c2noc(C3CCCN(C(=O)c4ccccc4F)C3)n2)cc1 (stereo unspecified),3000,IC50 (Urea transporter 1): > 50000 nM
COc1ccc(Cl)cc1S(=O)(=O)Nc1ccc(Oc2nc3cc(Cl)c(Cl)cc3n3cnnc23)cc1,> 20000,
COc1ccc(C)cc1S(=O)(=O)Nc1ccc(Oc2nc3ccccc3n3cnnc23)cc1,1100,
COc1ccc(Cl)cc1S(=O)(=O)Nc1ccc(Oc2nc3ccccc3n3c(C)nnc23)cc1,> 20000,
COc1ccc(Cl)cc1S(=O)(=O)Nc1ccc(Oc2nc3ccccc3n3cnnc23)cc1,800,IC50 (Urea transporter 1): 4000 nM; Activity (MDCK): Non-Toxic
COC(=O)c1sc2nc3c(cc2c1N)CN(Cc1ccccc1)CC3,3000,IC50 (Urea transporter 1): 3000 nM
COc1ccc(-c2cccc(-c3ccn(Cc4csc(C)n4)n3)c2)nn1,1500,IC50 (Urea transporter 1): 31000 nM

# The next lines start with results.
IC50 (Urea transporter 2) [nM],SMILES,other results
> 20000,COc1ccc(Cl)c(S(=O)(=O)Nc2ccc(Oc3nc4ccccc4n4cnnc34)cc2)c1,
400,CCCCc1nnc2c(Oc3ccc(NS(=O)(=O)c4cc(C)ccc4OC)cc3)nc3ccccc3n12,
2000,O=C(Nc1ccon1)c1cc(-c2ccccc2)nc2ccccc12,IC50 (Urea transporter 1): > 100000 nM
300,CCCc1nnc2c(Oc3ccc(NS(=O)(=O)c4cc(Cl)ccc4OC)cc3)nc3cc(F)c(F)cc3n12,"IC50 (Urea transporter 1): 800 nM; Activity (MDCK): Non-Toxic; remaining at 0.5 h, 5 µM [1]: 60%; concentration at 3 h [2]: > 2 µM; concentration at 3 h [3]: 6 µM; Activity (Rattus norvegicus [4]): Active; Activity (Rattus norvegicus [5]): Active"
750,CCc1nnc2c(Oc3ccc(NS(=O)(=O)c4cc(C)ccc4C)cc3)nc3ccccc3n12,
> 20000,O=S(=O)(Nc1ccc(Oc2nc3ccccc3n3cnnc23)cc1)c1cccc(Cl)c1,
> 20000,COc1ccc(Cl)cc1S(=O)(=O)Nc1cccc(Oc2nc3ccccc3n3cnnc23)c1,
400,CCCc1nnc2c(Oc3ccc(NS(=O)(=O)c4cc(Cl)ccc4OC)cc3)nc3cc(C)c(C)cc3n12,"remaining at 0.25 h, 5 µM [6]: 25%"
300,COc1ccc(Cl)cc1S(=O)(=O)Nc1ccc(Oc2nc3ccccc3n3c(C(C)C)nnc23)cc1,
2700,COc1ccc(Cl)cc1S(=O)(=O)Nc1ccc(Oc2nc3cc(C)c(C)cc3n3cnnc23)cc1,
1200,COc1ccc(Cl)cc1S(=O)(=O)Nc1ccc(Oc2nc3cc(C)c(C)cc3n3c(C(C)C)nnc23)cc1,
> 20000,Cc1ccc(C)c(S(=O)(=O)Nc2ccc(Oc3nc4ccccc4n4c(C)nnc34)cc2)c1,
1500,CCOc1nnc2c(Oc3ccc(NS(=O)(=O)c4cc(C)ccc4OC)cc3)nc3ccccc3n12,
> 20000,COc1ccc(C)cc1S(=O)(=O)Nc1ccc(Oc2nc3ccccc3n3c(C)nnc23)cc1,
1500,Cc1ccc(C)c(S(=O)(=O)Nc2ccc(Oc3nc4ccccc4n4cnnc34)cc2)c1,
600,Cc1ccc(C)c(S(=O)(=O)Nc2ccc(Oc3nc4ccccc4n4c(C(C)C)nnc34)cc2)c1,
700,CCc1nnc2c(Oc3ccc(NS(=O)(=O)c4cc(C)ccc4OC)cc3)nc3ccccc3n12,
> 20000,COc1ccc(Cl)cc1S(=O)(=O)Nc1ccc(Nc2nc3ccccc3n3cnnc23)cc1,
200,CCCCc1nnc2c(Oc3ccc(NS(=O)(=O)c4cc(Cl)ccc4OC)cc3)nc3ccccc3n12,
> 20000,COc1ccc(Cl)c(S(=O)(=O)Nc2cccc(Nc3nc4ccccc4n4cnnc34)c2)c1,
